The results in this text go back to ChEMBL document CHEMBL3102710, “Design, synthesis, and evaluation of fimbrolide-nitric oxide donor hybrids as antimicrobial agents” (J Med Chem, 2013).

Each structure is given as a SMILES string. Calls of active or inactive are those of the source. Unless noted, the calls are words filed in the database; no cut-off is given here.

A short description of series [1]: Inhibition of quorum sensing system in Pseudomonas aeruginosa PAO1 MH602 harboring lasB promoter fused with GFP-ASV assessed as reduction in GFP-ASV reporter protein expression at 9.8 uM measured every 30 mins relative to control. An outline of the steps:
(§1)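 P. aeruginosa PAO1 carrying a PlasB::gfp(ASV) fusion plasmid, which makes its own AHL signals, incubated with compounds at 88.8, 29.6, 9.9, 3.3 or 1.0 μM. GFP fluorescence (RFU) read every half hour. Percent QS inhibition is the percent RFU difference between sample and untreated control, taken at the time point when control fluorescence peaks.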

The subject of series [2] is Pseudomonas aeruginosa. Put plainly: Antibacterial activity against Pseudomonas aeruginosa PAO1 MH602 harboring lasB promoter fused with GFP-ASV assessed as growth inhibition at 88 uM measured every 30 mins by GFP-ASV reporter gene assay. Type of series: organism-based. The note with it: pseudomonas aeruginosa, in vivo, 0.5 h, 88 µM. An outline of the steps: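 Cell growth of the PAO1 PlasB::gfp(ASV) reporter strain tracked as OD600 every half hour during compound incubation, alongside GFP readings. Growth is compared against the untreated control.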
(Reporter assays use an easily measured gene product as a stand-in for the process of interest.)

Series [3] in a line: Inhibition of quorum sensing system in Pseudomonas aeruginosa PAO1 MH602 harboring lasB promoter fused with GFP-ASV assessed as reduction in GFP-ASV reporter protein expression measured every 30 mins. An outline of the steps:
as §1

Series [4] is described as follows: Inhibition of quorum sensing system in Pseudomonas aeruginosa PAO1 MH602 harboring lasB promoter fused with GFP-ASV assessed as reduction in GFP-ASV reporter protein expression at 29 uM measured every 30 mins relative to control. Summed up: as §1
Series [5] in a line: Inhibition of quorum sensing system in Pseudomonas aeruginosa PAO1 MH602 harboring lasB promoter fused with GFP-ASV assessed as reduction in GFP-ASV reporter protein expression at 266 uM measured every 30 mins relative to control.
The nature of series [6]: Induction of nitric oxide release in PBS buffer supplemented with L-cysteine, xanthine, xanthine oxidase assessed as nitrite release at 250 to 500 uM after 1 hr by Griess assay. Type of series: physicochemical. Summed up: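 Total NO release was quantified as nitrite with Griess reagent, which detects nitrite at ≥1 μM. Because of that limit, compounds were added at 250 μM and 500 μM.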
In general terms: Griess reagent forms a coloured azo dye with nitrite.

Series [7] in a line: Inhibition of quorum sensing system in Pseudomonas aeruginosa PAO1 MH602 harboring lasB promoter fused with GFP-ASV assessed as reduction in GFP-ASV reporter protein expression at 88 uM measured every 30 mins relative to control. An outline of the steps:
as §1

Series [8] in a line: Inhibition of quorum sensing system in Pseudomonas aeruginosa PAO1 MH602 harboring lasB promoter fused with GFP-ASV assessed as reduction in GFP-ASV reporter protein expression at 3.2 uM measured every 30 mins relative to control. An outline of the steps:
as §1

Series [9] concerns Pseudomonas aeruginosa. Put plainly: Antibacterial activity against Pseudomonas aeruginosa PAO1 assessed as inhibition of biofilm formation at 150 uM after 6 hrs by crystal violet staining assay relative to control. Type of series: functional.
In series [10] the test system is Pseudomonas aeruginosa. Put plainly: Induction of nitric oxide-dependent nirS gene expression in Pseudomonas aeruginosa at 500 uM incubated for 2 hrs under dark condition by GFP reporter gene assay relative to untreated control. Type of series: functional.
For series [11], the system named is Pseudomonas aeruginosa. Put plainly: Antibacterial activity against Pseudomonas aeruginosa assessed as growth inhibition at 500 uM after 2 hrs by GFP reporter gene assay. The note with it: in vivo. Type of series: organism-based.

For orientation: inhibition means the change of the read-out against control, counted positive when it falls. For the compound `CCCC(SC(=O)CCCCCO[N+](=O)[O-])C1=CC(=C(Br)Br)OC1=O` (stereo unspecified), the inhibition result in series [1], in series [4] and in series [8] was “inactive” in each case. In addition, the results for the Activity result (in the series with Pseudomonas aeruginosa [2]; in [6]) were “Non-toxic” and “Active”, respectively. Further, the inhibition result is “Dose-dependent effect” in series [3], 47.8% in series [5] and 10.1% in [7].
For the compound `CCCC(OC(=O)CO/N=[N+](\[O-])N(CC)CC)C1=CC(=C(Br)Br)OC1=O` (stereo unspecified), the inhibition is 6.2% in series [1]; “Dose-dependent effect” in series [3]; 30% in [4]; 74.8% in series [5]; 52% in series [7]. The Activity result with Pseudomonas aeruginosa [2] was “Non-toxic”. The inhibition entry (in the series on Pseudomonas aeruginosa [9]; in series [8]) was “inactive” in each case.
In the case of `CCCC(OC(=O)CCC(=O)N1CCN(/[N+]([O-])=N/OC)CC1)C1=CC(=C(Br)Br)OC1=O` (stereo unspecified), the inhibition in [1] was 4.6%; in series [3], “Dose-dependent effect”; in series [4] it was 17.7%; in [5], 65.4%; in [7] it was 39.3%. Further, the Activity entry in the series with Pseudomonas aeruginosa [2] is given as “Non-toxic”. Further, the inhibition result (with Pseudomonas aeruginosa [9]; in [8]) was “inactive” in each case.
With `CCCC(OC(=O)CCCO[N+](=O)[O-])C1=CC(=C(Br)Br)OC1=O` (stereo unspecified), the inhibition in series [1] is 8%; in [3] it was “Dose-dependent effect”; in series [4] it was 12.3%; in series [5] it was 55.8%; in series [7] it was 28.6%. Also, the Activity entry in the series with Pseudomonas aeruginosa [2] is “Non-toxic”; in series [6] it was 1 µM; with Pseudomonas aeruginosa [11], “Non-toxic”. Moreover, the result in the series with Pseudomonas aeruginosa [10] was inactive. Moreover, the inhibition entry in series [8] is “inactive”.
As to `CCCCCC(OC(=O)CC(=O)N1CCN(/[N+]([O-])=N/OC)CC1)C1=CC(=C(Br)Br)OC1=O` (stereo unspecified), the inhibition in [1] is 9.5%; in series [3], “Dose-dependent effect”; in series [4], 23.7%; in series [5], 62.9%; in [7], 41.5%. For the same compound, the Activity entry with Pseudomonas aeruginosa [2] is “Non-toxic”. For the same compound, the inhibition result (in the series on Pseudomonas aeruginosa [9]; in [8]) was “inactive” in each case.
With `CCCC(SC(=O)CCCO[N+](=O)[O-])C1=CC(=C(Br)Br)OC1=O` (stereo unspecified), the inhibition result in [1], in series [4] and in [8] was “inactive” throughout. The Activity result in the series with Pseudomonas aeruginosa [2] is reported as “Non-toxic”; in series [6] it was “Active”; in the series on Pseudomonas aeruginosa [11], “Non-toxic”. For the same compound, the figures for the inhibition entry in series [3], in series [5] and in [7] were “Dose-dependent effect”, 54.2% and 13.8%, respectively. Also, in the series on Pseudomonas aeruginosa [10], the result was inactive.
With `CCCCCCCCCCCC(OC(=O)CCC(=O)N1CCN(/[N+]([O-])=N/OC)CC1)C1=CC(=C(Br)Br)OC1=O` (stereo unspecified), the inhibition result (in series [1]; in the series with Pseudomonas aeruginosa [9]; in series [4]; in [8]) was “inactive” throughout. In the series with Pseudomonas aeruginosa [2], the Activity entry is given as “Non-toxic”. Besides, the inhibition entry is “Dose-dependent effect” in series [3], 41.9% in series [5] and 6% in series [7].
In the case of `O=[N+]([O-])O[C@H]1CO[C@H]2[C@@H]1OC[C@H]2O[N+](=O)[O-]` [ISOSORBIDE DINITRATE], the result in the series on Pseudomonas aeruginosa [10] was inactive. Also, the Activity in series [6] was 4 µM; with Pseudomonas aeruginosa [11] it was “Non-toxic”.
With `CCCCCCC(O[N+](=O)[O-])C1=CC(=C(Br)Br)OC1=O` (stereo unspecified), the inhibition entry in series [1] and in [8] was “inactive” in each case. The Activity entry in the series with Pseudomonas aeruginosa [2] and in the series on Pseudomonas aeruginosa [11] was “Non-toxic” in each case. Further, the inhibition entry in series [3] was “Dose-dependent effect”; in series [4], 9.5%; in series [5], 65.7%; in series [7] it was 29.9%. For the same compound, the outcome in the series on Pseudomonas aeruginosa [10] was inactive.
For `CCCC(S)C1=CC(=C(Br)Br)OC1=O` (stereo unspecified), the inhibition was 1.5% in [1]; “Dose-dependent effect” in series [3]; 4.3% in series [4]; 50.5% in series [5]; 17.9% in [7]. Further, the Activity entry in the series on Pseudomonas aeruginosa [2] is “Non-toxic”. For the same compound, the inhibition entry in series [8] was “inactive”.
For the compound `CCCC(OC(=O)CCCCCO[N+](=O)[O-])C1=CC(=C(Br)Br)OC1=O` (stereo unspecified), the inhibition result in series [1] and in series [8] was “inactive” throughout. In addition, the Activity entry with Pseudomonas aeruginosa [2] and in the series on Pseudomonas aeruginosa [11] was “Non-toxic” in each case. In addition, the inhibition entry in [3] is “Dose-dependent effect”; in series [4], 7.9%; in series [5] it was 54.1%; in series [7], 18.8%. Besides, the result with Pseudomonas aeruginosa [10] was inactive.
On to `CCCCCCCC(O[N+](=O)[O-])C1=CC(=C(Br)Br)OC1=O` (stereo unspecified), for which the inhibition result in series [1], in series [4] and in series [8] was “inactive” in each case. Besides, the Activity result is given as “Non-toxic” in the series with Pseudomonas aeruginosa [2], “Active” in series [6] and “Non-toxic” in the series with Pseudomonas aeruginosa [11]. The inhibition result is “Dose-dependent effect” in series [3], 58.2% in [5] and 19.2% in [7]. Also, the result with Pseudomonas aeruginosa [10] was inactive.
In the case of `CCCC(OC(=O)CCO[N+](=O)[O-])C1=CC(=C(Br)Br)OC1=O` (stereo unspecified), the inhibition is 12.5% in [1]; “Dose-dependent effect” in series [3]; 43.1% in series [4]; 80.6% in series [5]; 62.8% in [7]. In addition, the Activity result in the series on Pseudomonas aeruginosa [2] and in the series with Pseudomonas aeruginosa [11] was “Non-toxic” each time. Moreover, the result in the series with Pseudomonas aeruginosa [10] was inactive. Besides, in [8], the inhibition result is “inactive”.
For the compound `CCCC(OC(=O)CCCCCCCCCCO[N+](=O)[O-])C1=CC(=C(Br)Br)OC1=O` (stereo unspecified), the inhibition result in series [1] and in [8] was “inactive” in each case. Besides, the Activity result in the series on Pseudomonas aeruginosa [2] was “Non-toxic”; in series [6], “Active”; in the series with Pseudomonas aeruginosa [11], “Non-toxic”. Further, the inhibition result is “Dose-dependent effect” in [3], 6.2% in series [4], 54.8% in series [5] and 21.8% in series [7]. Also, in the series with Pseudomonas aeruginosa [10], the outcome was inactive.
With `CCCC(OC(=O)CO/N=[N+](\[O-])N1CCOCC1)C1=CC(=C(Br)Br)OC1=O` (stereo unspecified), the inhibition entry (in series [1]; in the series on Pseudomonas aeruginosa [9]; in [8]) was “inactive” in each case. Also, the Activity result in the series on Pseudomonas aeruginosa [2] is recorded as “Non-toxic”. Also, the inhibition entry in series [3] was “Dose-dependent effect”; in series [4] it was 15.9%; in [5], 72.1%; in series [7], 47.5%.
Consider `CCCCC1=C(Br)/C(=C/Br)OC1=O`, for which the inhibition result in series [1] and in series [8] was “inactive” throughout. In addition, the Activity result in the series on Pseudomonas aeruginosa [2] was “Non-toxic”. Moreover, the inhibition result in [3] was “Dose-dependent effect”; in series [4], 5.9%; in [5] it was 75.8%; in series [7], 39.9%.
As to `CCCCC1=CC(=C(Br)Br)OC1=O`, the inhibition result in series [1] and in [8] was “inactive” in each case. Moreover, the Activity entry with Pseudomonas aeruginosa [2] is “Non-toxic”. Moreover, the inhibition entry in series [3] is “Dose-dependent effect”; in series [4], 17%; in [5] it was 69.8%; in [7] it was 34.1%.
For `CCCC(O)C1=CC(=C(Br)Br)OC1=O` (stereo unspecified), the inhibition in [1] is 16.7%; in series [3], “Dose-dependent effect”; in [4] it was 37%; in series [5] it was 85.8%; in series [7] it was 62.9%. For the same compound, in the series with Pseudomonas aeruginosa [2], the Activity result is given as “Non-toxic”. In series [8], the inhibition entry was “inactive”.
